Here are results for 8 molecules from ChEMBL document CHEMBL4118251 (J Med Chem, 2018).

Where only a bound is given, the exact number is not on record here.

Assay [1] can be described thus: Agonist activity at monkey GIP receptor expressed in HEK293 cells assessed as cAMP accumulation after 30 mins by HTRF assay. In kind it is cell-based, Macaca mulatta. The essentials: (§1)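 HEK293 lines stably expressing human or monkey receptor were detached with accutase. Cells were resuspended at 400 000 cells/mL in HBSS/20 mM HEPES/0.1% BSA/2 mM IBMX and exposed to peptide for 30 min at room temperature. cAMP was read by HTRF (665/620 nm) after 1 h lysis.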

Assay [2] can be described thus: Agonist activity at monkey glucagon receptor expressed in HEK293 cells assessed as cAMP accumulation after 30 mins by HTRF assay. In kind it is cell-based, Macaca mulatta. The essentials: as §1
A further assay has as its target Glucagon receptor (Homo sapiens, UniProt P47871). Kind of assay: Agonist activity at human glucagon receptor expressed in HEK293 cells assessed as cAMP accumulation after 30 mins by HTRF assay. In kind it is functional, cell-based.
The target in assay [3] is Glucagon-like peptide 1 receptor (Homo sapiens, UniProt P43220). Kind of assay: Agonist activity at human GLP1R expressed in HEK293 cells assessed as cAMP accumulation after 30 mins by HTRF assay. In kind it is functional, cell-based.
In assay [4] the target is T1, Gastric inhibitory polypeptide receptor (Homo sapiens, UniProt P48546).
T1 sequence (P48546 whole entry): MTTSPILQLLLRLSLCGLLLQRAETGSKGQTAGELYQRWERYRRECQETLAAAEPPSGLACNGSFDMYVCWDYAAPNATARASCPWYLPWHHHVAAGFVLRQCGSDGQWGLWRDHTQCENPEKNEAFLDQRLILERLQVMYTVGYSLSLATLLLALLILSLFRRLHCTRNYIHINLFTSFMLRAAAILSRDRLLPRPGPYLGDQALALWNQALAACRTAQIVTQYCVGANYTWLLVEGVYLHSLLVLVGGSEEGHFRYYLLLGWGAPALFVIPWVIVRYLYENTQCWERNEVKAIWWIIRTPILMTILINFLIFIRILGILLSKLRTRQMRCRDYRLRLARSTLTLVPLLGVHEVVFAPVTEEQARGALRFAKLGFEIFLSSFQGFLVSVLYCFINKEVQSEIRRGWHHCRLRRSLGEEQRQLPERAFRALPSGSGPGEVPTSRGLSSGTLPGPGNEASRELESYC
Kind of assay: Agonist activity at human GIP receptor expressed in HEK293 cells assessed as cAMP accumulation after 30 mins by HTRF assay. Format: functional, cell-based.

The species entered for a further assay is Homo sapiens. The experiment in a line: Selectivity ratio of EC50 for human GIP receptor expressed in HEK293 cells to EC50 for human GLP1R expressed in HEK293 cells. Format: cell-based. The essentials: as §1

Chain of Glucagon receptor (P47871 whole entry): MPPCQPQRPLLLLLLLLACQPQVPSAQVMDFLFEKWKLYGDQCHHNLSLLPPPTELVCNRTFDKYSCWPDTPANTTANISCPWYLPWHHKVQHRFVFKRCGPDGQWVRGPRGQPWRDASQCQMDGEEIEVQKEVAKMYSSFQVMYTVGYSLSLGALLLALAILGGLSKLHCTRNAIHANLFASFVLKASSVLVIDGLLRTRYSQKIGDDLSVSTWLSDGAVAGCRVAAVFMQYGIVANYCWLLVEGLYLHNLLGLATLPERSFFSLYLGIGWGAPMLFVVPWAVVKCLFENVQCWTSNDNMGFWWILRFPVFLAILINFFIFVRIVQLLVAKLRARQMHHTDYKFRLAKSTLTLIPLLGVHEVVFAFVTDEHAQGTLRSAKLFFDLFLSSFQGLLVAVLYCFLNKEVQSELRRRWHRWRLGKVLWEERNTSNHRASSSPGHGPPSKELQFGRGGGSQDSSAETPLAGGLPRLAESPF
Chain of Glucagon-like peptide 1 receptor (P43220 whole entry): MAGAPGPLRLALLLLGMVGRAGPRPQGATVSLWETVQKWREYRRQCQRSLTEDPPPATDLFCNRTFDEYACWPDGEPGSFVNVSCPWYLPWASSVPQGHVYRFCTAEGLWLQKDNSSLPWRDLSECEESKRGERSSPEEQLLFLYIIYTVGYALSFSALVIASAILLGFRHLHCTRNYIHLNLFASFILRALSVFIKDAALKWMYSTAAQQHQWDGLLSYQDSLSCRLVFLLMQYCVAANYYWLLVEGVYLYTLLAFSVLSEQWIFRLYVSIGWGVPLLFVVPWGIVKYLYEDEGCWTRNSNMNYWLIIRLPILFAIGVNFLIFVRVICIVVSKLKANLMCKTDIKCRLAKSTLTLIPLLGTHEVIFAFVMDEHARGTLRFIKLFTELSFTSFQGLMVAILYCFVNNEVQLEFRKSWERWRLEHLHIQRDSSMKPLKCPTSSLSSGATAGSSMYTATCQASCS

As for GLUCAGON, the EC50 in assay [1] (hek293) was above 100000 nM; in assay [2] (hek293), 0.0015 nM.
Regarding `CCCCCCCCCCCCCCCCC(=O)N[C@@H](CCC(=O)NCCCC[C@H](NC(=O)[C@H](CCC(N)=O)NC(=O)[C@H](CCCCN)NC(=O)[C@H](CO)NC(=O)[C@H](CC(C)C)NC(=O)[C@H](CC(=O)O)NC(=O)[C@H](CO)NC(=O)[C@@H](NC(=O)[C@H](Cc1ccccc1)NC(=O)[C@@H](NC(=O)CNC(=O)[C@H](CCC(N)=O)NC(=O)[C@H](CO)NC(=O)[C@@H](N)Cc1cnc[nH]1)[C@@H](C)O)[C@@H](C)O)C(=O)N[C@@H](CC(=O)O)C(=O)N[C@@H](CO)C(=O)N[C@@H](CCCNC(=N)N)C(=O)N[C@@H](CCCNC(=N)N)C(=O)N[C@@H](C)C(=O)N[C@@H](CCC(N)=O)C(=O)N[C@@H](CC(=O)O)C(=O)N[C@@H](Cc1ccccc1)C(=O)N[C@H](C(=O)N[C@@H](CCC(=O)O)C(=O)N[C@@H](Cc1c[nH]c2ccccc12)C(=O)N[C@@H](CC(C)C)C(=O)N[C@@H](CCCCN)C(=O)N[C@@H](CC(N)=O)C(=O)NCC(=O)NCC(=O)N1CCC[C@H]1C(=O)N[C@@H](CO)C(=O)N[C@@H](CO)C(=O)NCC(=O)N[C@@H](C)C(=O)N1CCC[C@H]1C(=O)N1CCC[C@H]1C(=O)N1CCC[C@H]1C(=O)N[C@@H](CO)C(=O)O)[C@@H](C)CC)C(=O)O`, the results for the EC50 (on Glucagon receptor; in assay [3]; in assay [4]) were 0.0007 nM, 0.0039 nM and 1.21 nM, respectively.
As for `CCCCCCCCCCCCCCCCC(=O)N[C@@H](CCC(=O)NCCCC[C@H](NC(=O)[C@H](CCC(N)=O)NC(=O)[C@H](CCCCN)NC(=O)[C@H](CO)NC(=O)[C@H](CC(C)C)NC(=O)[C@H](CC(=O)O)NC(=O)[C@H](CO)NC(=O)[C@@H](NC(=O)[C@H](Cc1ccccc1)NC(=O)[C@@H](NC(=O)CNC(=O)[C@H](CCC(N)=O)NC(=O)C(C)(C)NC(=O)[C@@H](N)Cc1cnc[nH]1)[C@@H](C)O)[C@@H](C)O)C(=O)N[C@@H](CC(=O)O)C(=O)N[C@@H](CCC(=O)O)C(=O)N[C@@H](CCC(N)=O)C(=O)N[C@@H](CCCNC(=N)N)C(=O)N[C@@H](C)C(=O)N[C@@H](CCCCN)C(=O)N[C@@H](CC(C)C)C(=O)N[C@@H](Cc1ccccc1)C(=O)N[C@H](C(=O)N[C@@H](CCC(=O)O)C(=O)N[C@@H](Cc1c[nH]c2ccccc12)C(=O)N[C@@H](CC(C)C)C(=O)NC(C)(C)C(=O)N[C@@H](C)C(=O)NCC(=O)NCC(=O)N1CCC[C@H]1C(=O)N[C@@H](CO)C(=O)N[C@@H](CO)C(=O)NCC(=O)N[C@@H](C)C(=O)N1CCC[C@H]1C(=O)N1CCC[C@H]1C(=O)N1CCC[C@H]1C(=O)N[C@@H](CO)C(N)=O)[C@@H](C)CC)C(=O)O`, the EC50 on Glucagon receptor is 0.0154 nM; in assay [3], 0.0064 nM; in assay [4] it was 1.16 nM. Besides, the Ratio EC50 in the assay filed under Homo sapiens is 181.
As for `CC[C@H](C)[C@H](NC(=O)[C@H](Cc1ccccc1)NC(=O)[C@H](CCC(=O)O)NC(=O)[C@H](CCCCN)NC(=O)[C@H](C)NC(=O)[C@H](C)NC(=O)[C@H](CCC(N)=O)NC(=O)CNC(=O)[C@H](CCC(=O)O)NC(=O)[C@H](CC(C)C)NC(=O)[C@H](Cc1ccc(O)cc1)NC(=O)[C@H](CO)NC(=O)[C@H](CO)NC(=O)[C@@H](NC(=O)[C@H](CC(=O)O)NC(=O)[C@H](CO)NC(=O)[C@@H](NC(=O)[C@H](Cc1ccccc1)NC(=O)[C@@H](NC(=O)CNC(=O)[C@H](CCC(=O)O)NC(=O)[C@H](C)NC(=O)[C@@H](N)Cc1cnc[nH]1)[C@@H](C)O)[C@@H](C)O)C(C)C)C(=O)N[C@@H](C)C(=O)N[C@@H](Cc1c[nH]c2ccccc12)C(=O)N[C@@H](CC(C)C)C(=O)N[C@H](C(=O)N[C@@H](CCCCN)C(=O)NCC(=O)N[C@@H](CCCNC(=N)N)C(=O)O)C(C)C`, the EC50 in assay [1] (Macaca mulatta, HEK293, 0.5 h) was above 100000 nM; in assay [2] (Macaca mulatta, HEK293, 0.5 h), above 100000 nM; in assay [4] it was above 100000 nM.
As for `CCCCCCCCCCCCCCCCC(=O)N[C@@H](CCC(=O)N[C@@H](CCC(=O)NCCCC[C@H](NC(=O)[C@H](CCC(N)=O)NC(=O)[C@H](CCCCN)NC(=O)[C@H](CO)NC(=O)[C@H](CC(C)C)NC(=O)[C@H](CC(=O)O)NC(=O)[C@H](CO)NC(=O)[C@@H](NC(=O)[C@H](Cc1ccccc1)NC(=O)[C@@H](NC(=O)CNC(=O)[C@H](CCC(N)=O)NC(=O)C(C)(C)NC(=O)[C@@H](N)Cc1cnc[nH]1)[C@@H](C)O)[C@@H](C)O)C(=O)N[C@@H](CC(=O)O)C(=O)N[C@@H](CCC(=O)O)C(=O)N[C@@H](CCC(N)=O)C(=O)N[C@@H](CCCNC(=N)N)C(=O)N[C@@H](C)C(=O)N[C@@H](CCCCN)C(=O)N[C@@H](CC(C)C)C(=O)N[C@@H](Cc1ccccc1)C(=O)N[C@H](C(=O)N[C@@H](CCC(=O)O)C(=O)N[C@@H](Cc1c[nH]c2ccccc12)C(=O)N[C@@H](CC(C)C)C(=O)N[C@H](C(=O)N[C@@H](C)C(=O)NCC(=O)NCC(=O)N1CCC[C@H]1C(=O)N[C@@H](CO)C(=O)N[C@@H](CO)C(=O)NCC(=O)N[C@@H](C)C(=O)N1CCC[C@H]1C(=O)N1CCC[C@H]1C(=O)N1CCC[C@H]1C(=O)N[C@@H](CO)C(N)=O)[C@@H](C)CC)[C@@H](C)CC)C(=O)O)C(=O)O`, the EC50 at Glucagon receptor came out at 0.0025 nM; in assay [3] it was 0.0053 nM; in assay [4] it was 0.0582 nM.
The like results for `CCCCCCCCCCCCCCCCC(=O)N[C@@H](CCC(=O)N[C@@H](CCC(=O)NCCCC[C@H](NC(=O)[C@H](CCC(N)=O)NC(=O)[C@H](CCCCN)NC(=O)[C@H](CO)NC(=O)[C@H](CC(C)C)NC(=O)[C@H](CC(=O)O)NC(=O)[C@H](CO)NC(=O)[C@@H](NC(=O)[C@H](Cc1ccccc1)NC(=O)[C@@H](NC(=O)CNC(=O)[C@H](CCC(N)=O)NC(=O)C(C)(C)NC(=O)[C@@H](N)Cc1cnc[nH]1)[C@@H](C)O)[C@@H](C)O)C(=O)N[C@@H](CC(=O)O)C(=O)N[C@@H](CCC(=O)O)C(=O)N[C@@H](CCC(N)=O)C(=O)N[C@@H](CCCNC(=N)N)C(=O)N[C@@H](C)C(=O)N[C@@H](CCCCN)C(=O)N[C@@H](CC(C)C)C(=O)N[C@@H](Cc1ccccc1)C(=O)N[C@H](C(=O)N[C@@H](CCC(=O)O)C(=O)N[C@@H](Cc1c[nH]c2ccccc12)C(=O)N[C@@H](CC(C)C)C(=O)N[C@@H](CC(C)C)C(=O)N[C@@H](C)C(=O)NCC(=O)NCC(=O)N1CCC[C@H]1C(=O)N[C@@H](CO)C(=O)N[C@@H](CO)C(=O)NCC(=O)N[C@@H](C)C(=O)N1CCC[C@H]1C(=O)N1CCC[C@H]1C(=O)N1CCC[C@H]1C(=O)N[C@@H](CO)C(N)=O)[C@@H](C)CC)C(=O)O)C(=O)O` were, in that order, 0.0016 nM, 0.0048 nM and 0.189 nM.
On the same counts, the results for `CCCCCCCCCCCCCCCCCCC(=O)N[C@@H](CCC(=O)NCCCC[C@H](NC(=O)[C@H](CCC(N)=O)NC(=O)[C@H](CCCCN)NC(=O)[C@H](CO)NC(=O)[C@H](CC(C)C)NC(=O)[C@H](CC(=O)O)NC(=O)[C@H](CO)NC(=O)[C@@H](NC(=O)[C@H](Cc1ccccc1)NC(=O)[C@@H](NC(=O)CNC(=O)[C@H](CCC(N)=O)NC(=O)C(C)(C)NC(=O)[C@@H](N)Cc1cnc[nH]1)[C@@H](C)O)[C@@H](C)O)C(=O)N[C@@H](CC(=O)O)C(=O)N[C@@H](CCC(=O)O)C(=O)N[C@@H](CCC(N)=O)C(=O)N[C@@H](CCCNC(=N)N)C(=O)N[C@@H](C)C(=O)N[C@@H](CCCCN)C(=O)N[C@@H](CC(C)C)C(=O)N[C@@H](Cc1ccccc1)C(=O)N[C@H](C(=O)N[C@@H](CCC(=O)O)C(=O)N[C@@H](Cc1c[nH]c2ccccc12)C(=O)N[C@@H](CC(C)C)C(=O)N[C@@H](CCCCN)C(=O)N[C@@H](C)C(=O)NCC(=O)NCC(=O)N1CCC[C@H]1C(=O)N[C@@H](CO)C(=O)N[C@@H](CO)C(=O)NCC(=O)N[C@@H](C)C(=O)N1CCC[C@H]1C(=O)N1CCC[C@H]1C(=O)N1CCC[C@H]1C(=O)N[C@@H](CO)C(N)=O)[C@@H](C)CC)C(=O)O` are 0.0019 nM, 0.0025 nM and 0.0397 nM.
With `CCCCCCCCCCCCCCCCC(=O)N[C@@H](CCC(=O)N[C@@H](CCC(=O)NCCCC[C@H](NC(=O)[C@H](CCC(N)=O)NC(=O)[C@H](CCCCN)NC(=O)[C@H](CO)NC(=O)[C@H](CC(C)C)NC(=O)[C@H](CC(=O)O)NC(=O)[C@H](CO)NC(=O)[C@@H](NC(=O)[C@H](Cc1ccccc1)NC(=O)[C@@H](NC(=O)CNC(=O)[C@H](CCC(N)=O)NC(=O)C(C)(C)NC(=O)[C@@H](N)Cc1cnc[nH]1)[C@@H](C)O)[C@@H](C)O)C(=O)N[C@@H](CC(=O)O)C(=O)N[C@@H](CCC(=O)O)C(=O)N[C@@H](CCC(N)=O)C(=O)N[C@@H](CCCNC(=N)N)C(=O)N[C@@H](C)C(=O)N[C@@H](CCCCN)C(=O)N[C@@H](CC(C)C)C(=O)N[C@@H](Cc1ccccc1)C(=O)N[C@H](C(=O)N[C@@H](CCC(=O)O)C(=O)N[C@@H](Cc1c[nH]c2ccccc12)C(=O)N[C@@H](CC(C)C)C(=O)N[C@@H](CCCCN)C(=O)N[C@@H](C)C(=O)NCC(=O)NCC(=O)N1CCC[C@H]1C(=O)N[C@@H](CO)C(=O)N[C@@H](CO)C(=O)NCC(=O)N[C@@H](C)C(=O)N1CCC[C@H]1C(=O)N1CCC[C@H]1C(=O)N1CCC[C@H]1C(=O)N[C@@H](CO)C(N)=O)[C@@H](C)CC)C(=O)O)C(=O)O`, the figures for the EC50 (on Glucagon receptor; in assay [3]; in assay [4]) were 0.0044 nM, 0.0022 nM and 0.224 nM, respectively.
